# The list is not random: actives were taken first. Their share in the collection is about 1.9%.
# p-CIP stab down – compounds decreasing mouse p/CIP protein stability. Q05BA5. F442A p/CIP-EGFP cells, EGFP fluorescence, 16 h. decrease of EGFP signal, % at 10 µM. 290,000 tested, 0.01% active. AID 1984;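 active = EGFP signal decrease of at least 30% at 10 µM or well 3 SD below plate mean, unless failing retest; inactive = the rest, including hits failing retest or dose response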
# SUMO HTRF inh – inhibitors of human SUMOylation (UBC9) | P63279 | HTRF SUMOylation assay, SAE1/SAE2 + UBC9, in vitro | inhibition, % at 35 µM | 290,000 tested, 0.36% active; in the data active = inhibition above about 50%, passing the limit was not always enough
# Target sequence (P63279 whole entry, looked up): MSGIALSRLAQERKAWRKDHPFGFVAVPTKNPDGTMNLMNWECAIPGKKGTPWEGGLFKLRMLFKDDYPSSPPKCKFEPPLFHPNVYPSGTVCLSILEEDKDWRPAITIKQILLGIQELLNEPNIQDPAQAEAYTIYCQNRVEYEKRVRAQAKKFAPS
# Fh CTSL1 inh – blocks F. hepatica cathepsin L1 in PFM18AAP counter-screen; recombinant F. hepatica cathepsin L1, Z-Leu-Arg-MCA fluorescence; inhibition, % at 5.96 µM; 300,000 tested, 0.49% active;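 active = inhibition above the mean of all tested compounds plus 3 SD, set per screening campaign, cut at about 17% in these data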;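 also: 0% = plate median of test compound wells and 100% = 1 µM Z-Phe-Ala-diazomethylketone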
# T cell modulator – T cell immune modulators affecting CD8 T cell-vesicle binding. 2C CD8+ T cell-vesicle binding, flow cytometry; active compounds read low. response (vesicle binding), % at 7 µM. 330,000 tested, 0.068% active;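 active = response, share of CD8 T cells binding vesicles, and their 90th percentile fluorescence all below set limits, cut at about 80% in these data, passing the limit was not always enough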;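 also: values below 100% mean blocked vesicle binding to the CD8+ T cells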
#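 Assay system – 2C mouse CD8+ T cells · Also added – QL9-loaded Drosophila micro-vesicles · Timing – Cell–vesicle co-incubation 1.5 h at 37 °C, staining 20 min on ice · Signal – flow cytometry of vesicle-bound cells · Measure – percent CD8+ FL2 mean versus row control · Controls – Peptide-free naked vesicles (low) and QL9 vesicles with 0.7% DMSO vehicle (high)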
# IMP-1 inh – inhibitors of Pseudomonas aeruginosa IMP-1 metallo-beta-lactamase. inhibition, % at 5.6 µM. 290,000 tested, 0.45% active. purified IMP-1, nitrocefin hydrolysis, epi-absorbance fluorescence. AID 1556;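 active = inhibition above the mean plus 3 SD of all compounds in the same screening run, cut at about 4.5% in these data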;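 also: 0% = IMP-1 with DMSO and 100% = DMSO wells lacking enzyme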
#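 System: purified IMP-1 / Input: IMP-1 dispensed at 0.2 nM / Medium: 50 mM HEPES pH 7.1, 50 µM ZnSO4, 0.05% Brij 35 / Timing: 15 min enzyme–compound preincubation, then 25 min nitrocefin reaction, 25 °C / Technique: plate fluorescence quenching by hydrolysis product, ex 480/em 530 nm / Repeats: singlicate testing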
# VIM-2 inh – blocks Pseudomonas aeruginosa VIM-2 metallo-beta-lactamase. AID 1527. inhibition, % at 5.6 µM. 290,000 tested, 0.89% active. purified VIM-2, nitrocefin hydrolysis, epi-absorbance fluorescence;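 active = inhibition above the mean of all tested compounds plus 3 SD, cutoff set per screening run, cut at about 7.5% in these data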;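 also: red hydrolysis product quenches plate fluorescence so inhibitors raise well fluorescence; 0% = enzyme with DMSO and 100% = DMSO without enzyme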
# Numbers without * were called inactive; i = inactive; . = no result given.
SMILES,p-CIP stab down,SUMO HTRF inh,Fh CTSL1 inh,T cell modulator,IMP-1 inh,VIM-2 inh
CC(C)CC(NC(=O)C1CCC(C)CC1)C(=O)NCCN1CCOCC1 (stereo not given),3,2,60*,988,-4,-7
Cn1c(=O)c(-c2cc(Br)ccc2N)nc2ccccc21,-9,-7,-1,216,-3,0
Cc1cc(C)c2sc(NC(=O)c3ccc([N+](=O)[O-])o3)nc2c1,-11,9,10,i,-2,-3
CC(NC(=O)CCl)c1ccc(Cl)c(Cl)c1 (stereo not given),-9,2,23*,268,-5,0
Cc1cc2oc(=O)cc(CN3CCN(Cc4ccccc4)CC3)c2cc1O,11,2,0,136,-2,-1
Cc1cc(S(=O)(=O)NCC(C)C)ccc1OCC(=O)NCc1ccco1,-6,9,-2,343,-2,-3
NS(=O)(=O)c1ccc(NC2=CC(=O)C(=O)c3ccccc32)cc1,-15,.,17*,102,-1,1
O=C(Nc1ccc2oc(-c3ccncc3)nc2c1)c1ccc([N+](=O)[O-])o1,-21,29,23*,180,1,0
Nc1ncnc2c1ncn2[C@@H]1O[C@H](CN2CCCS2(=O)=O)[C@@H](O)[C@H]1O,.,.,.,242,.,.
CCOC(=O)c1sc2nc(C)c3c(c2c1N)CC(C)(C)OC3,6,36,2,200,-1,0
COc1ccc(/C=N/NC(=O)CN(C)S(=O)(=O)c2ccc(NC(C)=O)cc2)cc1,8,17,3,184,31*,-2
Cc1cccc(NC(=O)C2CCCN(C(=O)Nc3ccc(F)cc3)C2)c1 (stereo not given),6,-3,-3,464,-4,-5
CC(C)(C)c1cc(-c2n[nH]c(=S)n2-c2ccc(Cl)cc2)n[nH]1,-6,22,-1,302,-4,3
Cc1ccc(S(=O)(=O)c2cc3c(=O)n4ccccc4nc3n(CCCN3CCOCC3)c2=N)cc1C,-16,27,5,i,-1,10*
O=C(CCSc1ccccc1)Nc1ccc(S(=O)(=O)N2CCOCC2)cc1,-3,4,-9,265,47*,0
COC(=O)C1N[C@@H]([C@@H](NC(=O)COc2ccccc2)C(=O)NCc2ccsc2)SC1(C)C (stereo not given in full),.,.,-2,.,.,.
O=C1/C(=C\c2ccc(O)cc2)SC(=S)N1c1cccnc1,-3,27,3,413,1,1
COc1ccc(C(=O)N2C(=O)c3ccc(N)cc3C2=O)cc1,5,8,-1,410,7.7*,0
S=c1[nH]nc(-c2ccc3c(c2)OCO3)n1-c1ccccc1,-1,-4,0,109,-4,11*
N#Cc1ccccc1OCC(=O)OCC(=O)N1CCN(C(=O)c2ccco2)CC1,7,0,-13,689,-2,-1
CC(=O)c1cc(-c2ccccc2)n(CC(=O)Nc2cccc(C)c2)c1C,0,16,-2,462,-1,-1
COc1cc(C2NC(=O)CCC2[N+](=O)[O-])c(OC)cc1Br (stereo not given),0,3,1,219,-2,1
CCC1CCCCN1CCCNC(=O)c1c(O)nc2c(C)cccn2c1=O (stereo not given),13,-13,2,367,-1,9.6*
CC(=O)Oc1oc(-c2ccccc2)nc1C=Nc1ccccc1,2,16,26*,292,-1,-1
c1ccc2c(c1)NCC1CCCN21 (stereo not given),-10,5,-10,377,-25,3
SMILES,p-CIP stab down,SUMO HTRF inh,Fh CTSL1 inh,T cell modulator,IMP-1 inh,VIM-2 inh
CC1CCCCN1S(=O)(=O)c1cccc2nonc12 (stereo not given),-12,3,.,488,-2,-3
Cc1[nH]c2ccccc2c1C(=O)COC(=O)c1nccnc1N,.,.,.,332,.,.
COc1cc(OC)c(/C=N/NC(N)=S)cc1Br,3,-2,74*,560,0,2
CCC1CCCCN1CCCNC(=O)c1ccc2nc(N3CCC(C)CC3)sc2c1 (stereo not given),5,3,5,283,-4,5
COc1ccc(-n2c(SCC(=O)Nc3cc(C(=O)O)ccc3C)nc3ccccc3c2=O)cc1Cl,-6,14,8,175,-2,-2
NS(=O)(=O)c1ccc(Oc2ccc(S(N)(=O)=O)cc2)cc1,6,10,17*,499,-5,-5
CCCN1C(=O)S/C(=C\c2ccc(N3CCOCC3)o2)C1=O,-78,8,7,203,5.9*,-4
COc1ccc(CN2CC(C(=O)NCCc3ccccc3)CC2=O)cc1 (stereo not given),4,11,17*,306,1,-4
Cn1c(=O)c(N)c2c3c(c(Br)ccc31)C(=O)c1ccccc1-2,-55,20,14,145,0,8.4*
Cc1ccc(C(=O)N/C(=C\c2ccco2)C(=O)NCCCn2ccnc2)cc1C,-13,-6,5,575,9.7*,3
COCCN=C1OC(=O)N2C(=O)C3=C4[C@@H](C[C@H]5C(=O)N(c6ccccc6)C(=O)[C@H]5[C@H]4[C@@]12Cc1ccccc1)[C@H]1C(=O)N(c2ccccc2)C(=O)[C@H]1[C@H]3C,-7,13,18*,211,.,.
O=C(NCCc1cn2ccsc2n1)C1CCCCC1,-23,13,0,i,-4,0
Cc1[nH]c2ccccc2c1Cc1nnc(SCC(N)=O)o1,-17,19,-12,228,9.6*,0
CSc1c2c(nc3ncnn13)CCC2,7,8,2,310,-3,-3
CN1C(=O)CC(=O)N(C)c2cc(S(=O)(=O)N(C)Cc3ccccc3)ccc21,-4,.,0,538,-2,1
Cc1ccc2nc3c(cc(C(N)=S)c(=N)n3CCCOC(C)C)c(=O)n2c1,-21,9,4,357,3,7.9*
CCOC(=O)c1c(NC(=O)c2ccc(S(=O)(=O)N3CCOCC3)cc2)sc2c1CCN(C(C)C)C2,0,-3,0,202,-2,3
O=C1c2ccccc2C(=O)N1CC(O)Cn1nnc2ccccc21 (stereo not given),-15,13,3,835,-1,-1
CCCN1C(=O)S/C(=C/c2ccc(N3CCOCC3)o2)C1=O,-37,22,5,498,3,1
COC(=O)c1c(NC(=O)CC2Nc3cc(C)c(C)cc3NC2=O)sc(C)c1C (stereo not given),-13,14,-1,202,4.6*,-1
CCOC(=O)Cn1c2ccccc2c2nc3ccccc3nc21,-70,94*,0,384,-2,-2

# Source: PubChem BioAssay
